High-throughput results (PubChem BioAssay)
Rows were chosen to be rich in hits. Some 1.9% of all compounds tested hit in one or more screens of this group.
Runt-SMMHC FRET = blocks binding of human RUNX1 Runt domain to CBFb-SMMHC; Q01196+Q13951; 0.74% of 220,000 active; inhibition, % at 20 µM; Cerulean-Runt/Venus-CBFb-SMMHC FRET ratio 530/480, 1 h;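 active = mean inhibition across duplicate retests at 20 µM reaching about 50%, limit read from the data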;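 also: inhibitors lower the FRET ratio by blocking Runt binding to CBFb-SMMHC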
RanGTP-Imp inh = disruptors of Ran-importin-beta complex formation – biochemical, FRET, CFP-Ran, YFP-importin-beta, homogeneous, primary screen; AID 2216; cell-free CFP-Ran/YFP-importin-beta FRET ratio; inhibition, % (no concentration beside the values); 1.1% of 300,000 active;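 active = more than half of the replicate wells show a fall in the fluorescence ratio signal beyond about 16%, limit read from the data, passing the limit was not always enough; inconclusive = exactly half of the replicate wells pass the set limit; inactive = fewer than half of replicates pass the limit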
Hck Nef HTS = blocks Nef-activated human Hck kinase | Recombinant Hck-YEEI plus Nef, Z-Lyte FRET kinase assay | inhibition, % at 20 µM | P08631 | 0.68% of 220,000 active | AID 463187;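 active = Hck-Nef kinase inhibition above about 50%, limit read from the data; inactive = inhibition below that limit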
Target sequence (P08631 whole entry, looked up): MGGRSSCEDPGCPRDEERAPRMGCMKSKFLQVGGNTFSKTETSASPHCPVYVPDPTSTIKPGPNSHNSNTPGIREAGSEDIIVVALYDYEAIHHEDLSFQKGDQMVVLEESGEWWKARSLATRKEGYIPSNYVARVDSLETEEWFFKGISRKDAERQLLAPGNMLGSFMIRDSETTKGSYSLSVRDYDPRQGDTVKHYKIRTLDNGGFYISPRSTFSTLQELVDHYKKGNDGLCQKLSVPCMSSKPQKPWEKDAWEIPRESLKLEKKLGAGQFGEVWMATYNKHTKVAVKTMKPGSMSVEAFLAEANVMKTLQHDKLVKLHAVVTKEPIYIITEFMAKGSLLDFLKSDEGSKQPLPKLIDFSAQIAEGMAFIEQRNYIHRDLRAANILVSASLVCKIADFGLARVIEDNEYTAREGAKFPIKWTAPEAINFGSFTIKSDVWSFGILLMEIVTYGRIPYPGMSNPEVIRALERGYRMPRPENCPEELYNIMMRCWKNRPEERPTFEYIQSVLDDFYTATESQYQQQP
Runt-CBFb FRET = blocks binding of human RUNX1 Runt domain to CBFb. Q01196+Q13951. Cerulean-Runt/Venus-CBFb FRET ratio 530/480, 1 h. inhibition, % at 20 µM. 0.46% of 220,000 active;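 active = inhibition over about 50% at 20 µM in the single-dose screen, limit read from the data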
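test system = Cerulean-tagged RUNX1 Runt domain (FRET donor) fusion protein | reagent = Venus-CBFb binding partner, 100 nM | incubation = protein complex preformed 1 h, compound exposure 1 h, room temperature, dark | detection = FRET fluorescence | read-out basis = loss of energy transfer signal | controls = 5 µM unlabeled CBFb as full-inhibition high control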
RUNX1 CBFb TR = inhibitors of human RUNX1 Runt domain binding to CBFb. shares compounds with Runt-CBFb FRET. TR-FRET RUNX1 Runt domain-CBFb binding. inhibition, % at 20 µM. 20% of 480 active; in the data active = inhibition above about 40%
Each line names hits and unclear results; the compound was inactive in the other large screens (follow-up assays come after a bar, where shown).

Cc1cc(C)c2c(n1)sc1c(-c3ccccc3)c(C#N)c(N)nc12	Runt-SMMHC FRET 83.0, RanGTP-Imp inh 81.9, Runt-CBFb FRET 60.1 | RUNX1 CBFb TR inactive
COc1ccc(NC(=O)CNC(=O)Cn2cnc3sc4c(c3c2=O)CCCC4)cc1OC	none (no result: Runt-SMMHC FRET, Hck Nef HTS, Runt-CBFb FRET)
S=c1nc(-c2cc(Cl)ccc2Cl)[nH][nH]1	Runt-CBFb FRET 56.9 | RUNX1 CBFb TR inactive
CCc1ccc(N2C(=O)C(Cl)=C(N3CCOCC3)C2=O)cc1	Runt-CBFb FRET 68.5 | RUNX1 CBFb TR inactive
CNC(=S)N(Cc1cc2ccc(OC)cc2[nH]c1=O)CC1CCCO1 (stereo unspecified)	Runt-CBFb FRET 63.0 | RUNX1 CBFb TR inactive
CCC1(C)Cc2c(sc3[nH]c(=O)[nH]c(=O)c23)CS1 (stereo unspecified)	Runt-CBFb FRET 56.7 (no result: Runt-SMMHC FRET) | RUNX1 CBFb TR inactive
O=C(NCCCN1CCCC1=O)c1ccc(NS(=O)(=O)c2ccccc2)cc1	none (no result: Runt-SMMHC FRET, Hck Nef HTS, Runt-CBFb FRET)
CC(C)[C@H](NC(=O)CCCn1nnc2ccccc2c1=O)C(=O)O	none
CCc1cccc(C)c1NC(=O)CN1CCN(S(=O)(=O)c2ccc(C(C)(C)C)cc2)CC1	none (no result: Runt-SMMHC FRET, Hck Nef HTS, Runt-CBFb FRET)
COc1ccc(N2C(=O)C(Cl)=C(Oc3cccc(OC)c3)C2=O)cc1	Runt-CBFb FRET 57.4 (no result: RanGTP-Imp inh) | RUNX1 CBFb TR 43.3
CC1(C)CC[C@@]23CC[C@]4(C)[C@@](OC2=O)(C3C1)[C@H]1O[C@H]1C1[C@@]2(C)CC[C@H](O)C(C)(C)C2CC[C@]14C (stereo partly specified)	none (no result: Runt-SMMHC FRET, Hck Nef HTS, Runt-CBFb FRET)
CC1CCCCN1C(=O)COC(=O)/C=C/c1ccc2ccccc2n1 (stereo unspecified)	none
CCOc1ccc(CCNC(=O)CSC(=S)N2CCCC2)cc1OCC	none (no result: Runt-SMMHC FRET, Hck Nef HTS, Runt-CBFb FRET)
COC(=O)c1c(NC(=O)C2CC2)sc2c1CCN(C(C)=O)C2	none
COc1ccc([N+](=O)[O-])cc1NC(=O)CSc1nccc(C)n1	none
Cc1ccc(CSc2nnc(CNc3ccc(F)cc3)o2)cc1	none
Cc1ccc(Cn2cnc3ccccc32)cc1	Runt-CBFb FRET 53.5 | RUNX1 CBFb TR inactive
Cc1cccc(OCC(=O)Nc2ccccc2-c2ccccc2)c1	none
Cc1[nH]c2ccccc2c1N=Nc1ccccc1C(=O)O	Runt-CBFb FRET 52.3 | RUNX1 CBFb TR inactive
N#C/C(=C/c1ccc(-c2ccccc2)o1)c1nc(-c2cccs2)cs1	none (no result: RanGTP-Imp inh)
O=C(NNc1cc(Br)c(O)c(Br)c1)c1ccccc1	Runt-CBFb FRET 77.7 | RUNX1 CBFb TR 44.8
CCOC(=O)C1=C(N)OC2=C(C(=O)CC(C)(C)C2)C1c1ccccc1OC (stereo unspecified)	none
Cc1cccc(N2C(=O)C(Cl)=C(N3CCOCC3)C2=O)c1	Runt-CBFb FRET 51.4 | RUNX1 CBFb TR inactive
Oc1ccc(O)c(-c2cnns2)c1	Runt-CBFb FRET 70.8 (no result: Runt-SMMHC FRET) | RUNX1 CBFb TR inactive
COc1cc(C(=O)NCc2nnc(SCC(=O)Nc3nc4ccccc4s3)o2)cc(OC)c1OC	Runt-CBFb FRET 53.4 | RUNX1 CBFb TR inactive
N#CC1=C(N)Oc2cc(N)ccc2C1c1ccc(F)cc1 (stereo unspecified)	Runt-SMMHC FRET 86.0, RanGTP-Imp inh 76.1, Runt-CBFb FRET 72.6 | RUNX1 CBFb TR inactive
CC(C)CC(=O)NN1CCCCC1	Runt-CBFb FRET 75.3 | RUNX1 CBFb TR 58.5
Cc1nc2ccccn2c1-c1ccnc(=S)[nH]1	Runt-CBFb FRET 59.8 | RUNX1 CBFb TR inactive
Cc1ccc(C(=O)/C=C/C(=O)c2ccc(C)cc2)cc1	Runt-CBFb FRET 53.9 | RUNX1 CBFb TR inactive
CCOC(=O)c1[nH]nc(-c2cc(CC)c(O)cc2O)c1-c1cscn1	Runt-CBFb FRET 60.7 | RUNX1 CBFb TR inactive
O=C(Cn1c(=O)oc2ccccc21)Nc1n[nH]c(=S)s1	Runt-CBFb FRET 54.5 | RUNX1 CBFb TR 63.0
CCOC(=O)N/N=C/c1c(F)c(F)c(F)c(F)c1F	Runt-CBFb FRET 50.4 (no result: RanGTP-Imp inh) | RUNX1 CBFb TR inactive
S=C1Cc2ccccc2N1	Runt-CBFb FRET 50.6 | RUNX1 CBFb TR inactive
COc1ccc(-c2nc(=S)[nH][nH]2)cc1OC	Runt-CBFb FRET 51.4 | RUNX1 CBFb TR inactive
S=c1[nH]nc(-c2cc3c(s2)-c2ccccc2CC3)o1	Runt-SMMHC FRET 70.2, RanGTP-Imp inh 17.3, Runt-CBFb FRET 56.9 | RUNX1 CBFb TR inactive
N#Cc1c2c(c(Nc3ccccc3)n3c1nc1ccccc13)CCC2	Runt-SMMHC FRET 70.5, RanGTP-Imp inh 76.7, Runt-CBFb FRET 54.8 | RUNX1 CBFb TR inactive
O=c1[nH]c2ccccc2c(O)c1O	Runt-SMMHC FRET 57.4, Runt-CBFb FRET 59.3 | RUNX1 CBFb TR inactive
COc1cc(C2NC(=O)NC3=C2C(=O)OC3)cc(OC)c1OC (stereo unspecified)	none
NS(=O)(=O)c1ccc(NC(=O)Nc2ccc(C(F)(F)F)cc2)cc1	none
COC(=O)c1c(N2C(=O)Nc3ccccc3N2O)sc(C)c1C	none
